Here are results for seven molecules from ChEMBL document CHEMBL4619781 (J Med Chem, 2020).

Activity calls are given as the source filed them. The rule behind the calls is not given here.

Experiment [1] relates to SF-295. The experiment is described as follows: Cytotoxicity against human SF295 cells assessed as reduction in cell viability measured after 72 hrs by CellTiter 96 aqueous one solution assay. Type of experiment: functional, cell-based. Conditions: SF-295, 72 h. In short, it runs like this: (§1)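 Cells diluted to 5 × 10^4 cells/mL in RPMI 1640 or DMEM with 10% FBS, streptomycin and penicillin; plated and incubated 24 h at 37 °C, 5% CO2. Medium replaced, then serial dilutions added from DMSO at final 0–1000 nM for 72 h. Absorbance at 490 nm read after 30–60 min with reagent. Mean ± SD of three replicates; EC50 by curve fitting.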

Experiment [2] has as its system SK-MEL-5. The experiment is described as follows: Cytotoxicity against human SK-MEL-5 cells assessed as reduction in cell viability measured after 72 hrs by CellTiter 96 aqueous one solution assay. Format: functional, cell-based. Conditions: SK-MEL-5, 72 h. In short, it runs like this: as §1
Experiment [3] deals with MDA-MB-231. The experiment can be described thus: Cytotoxicity against human MDA-MB-231 cells assessed as reduction in cell viability measured after 72 hrs by CellTiter 96 aqueous one solution assay. Type of experiment: functional, cell-based. Particulars: MDA-MB-231, 72 h. In short, it runs like this: as §1
For experiment [4], the system named is NCI-H226. The experiment is described as follows: Cytotoxicity against human NCI-H226 cells assessed as reduction in cell viability measured after 72 hrs by CellTiter 96 aqueous one solution assay. Format: functional, cell-based. Particulars: NCI-H226, 72 h. In short, it runs like this:
as §1

In experiment [5] the test system is DNA. The experiment can be described thus: Induction of Escherichia coli plasmid pUC19 DNA cleavage assessed as increase in relaxation of supercoiled plasmid DNA measured after 24 hrs by SYBR green staining based gel electrophoresis. Type of experiment: nucleic-acid assay. In short, it runs like this: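 Supercoiled pUC19 (25 nM plasmid, […]) in Dulbecco's PBS pH 7.4 with 5% DMSO and varying compound concentrations, with or without 1 mM reduced glutathione, 37 °C for 24 h, in triplicate. Run on 1% agarose gel in TAE at 100 V for 1 h. Supercoiled (form I) band intensity normalized to DMSO controls.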

For the molecule `COC(=O)[C@H](O)[C@@](C)(O)[C@@]12O[C@]13c1cc(O)c4c(c1N[C@H]2C#C/C=C\C#C[C@H]3O)C(=O)c1c(ccc(OC)c1O)C4=O`, the concentration for a half-maximal effect (EC50) (in general, the midpoint of the concentration-response curve) amounted to 4 nM in experiment [1], 2.8 nM in experiment [2], 5 nM in experiment [3] and 32 nM in experiment [4]. For the same molecule, in experiment [5], the result was Active.
As for `COC(=O)[C@H](O)[C@@](C)(O)[C@@]12O[C@]13c1cc(O)c4c(c1N[C@H]2C#C/C=C\C#C[C@H]3O)C(=O)c1cc(O)ccc1C4=O`, the EC50 in experiment [1] was determined as 51 nM; in experiment [2], 36 nM; in experiment [3], 37 nM; in experiment [4], 75 nM. In addition, the outcome in experiment [5] was Active.
Take `COC(=O)[C@H](O)[C@@](C)(O)[C@@]12O[C@]13c1cc(O)c4c(c1N[C@H]2C#C/C=C\C#C[C@H]3O)C(=O)c1cc(OC)ccc1C4=O`: the 50% effective concentration (EC50) in experiment [1] came to 21 nM; in experiment [2] it was 19 nM; in experiment [3], 14 nM; in experiment [4] it was 68 nM. The result in experiment [5] was Active.
With `COC(=O)[C@H](O)[C@@](C)(O)[C@@]12O[C@]13c1cc(O)c4c(c1N[C@H]2C#C/C=C\C#C[C@H]3O)C(=O)c1c(ccc(OCC(C)=O)c1O)C4=O`, the concentration giving a half-maximal response (EC50) in experiment [1] stood at 1.1 nM; in experiment [2] it was 0.8 nM; in experiment [3] it was 0.9 nM; in experiment [4], 3.7 nM. In experiment [5], the outcome was Active.
Take `COC(=O)[C@H](O)[C@@](C)(O)[C@@]12O[C@]13c1cc(O)c4c(c1N[C@H]2C#C/C=C\C#C[C@H]3O)C(=O)c1c(ccc(O)c1O)C4=O`: the EC50 in experiment [1] was 45 nM; in experiment [2], 32 nM; in experiment [3], 34 nM; in experiment [4] it was 66 nM. The outcome in experiment [5] was Active.
Turning to `C#CCOc1ccc2c(c1O)C(=O)c1c3c(cc(O)c1C2=O)[C@@]12O[C@@]1([C@](C)(O)[C@@H](O)C(=O)OC)[C@H](C#C/C=C\C#C[C@H]2O)N3`, the EC50 was 2.8 nM in experiment [1], 2.8 nM in experiment [2], 3.7 nM in experiment [3] and 26 nM in experiment [4]. Moreover, the outcome in experiment [5] was Active.
Consider `COc1ccc2c(c1O)C(=O)c1c3c(cc(O)c1C2=O)[C@@]12O[C@@]1([C@@H](C)O)[C@H](C#C/C=C\C#C[C@H]2O)N3`, for which the half-maximal effective concentration (EC50) was found to be 0.45 nM in experiment [1], 0.74 nM in experiment [2], 1.1 nM in experiment [3] and 4.2 nM in experiment [4]. In addition, in experiment [5], the result was Active.
